Assay outcomes deposited in PubChem BioAssay by several laboratories.
The list is not random: actives were taken first. Their share in the collection is about 2.2%.
CR mimetic SO = yeast age-related superoxide inhibition as caloric restriction mimetic. superoxide response (% of plate mean), % at 10 µM. S. cerevisiae aged cells, superoxide DHE fluorescence; stronger effect = lower value. AID 2690. 0.18% of 330,000 active;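 active means superoxide response under a set limit, about three screen SD below normal, cut at about 65% in these data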;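 further: yeast aged for seven days with compound at 30 °C before DHE staining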
VIM-2 inhibitor = inhibitors of Pseudomonas aeruginosa VIM-2 metallo-beta-lactamase; purified VIM-2, nitrocefin hydrolysis, epi-absorbance fluorescence; inhibition, % at 5.6 µM; 0.89% of 290,000 active; AID 1527;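 active means inhibition above the mean of all tested compounds plus 3 SD, cutoff set per screening run, cut at about 7.5% in these data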;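 further: red hydrolysis product quenches plate fluorescence so inhibitors raise well fluorescence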
IMP-1 inh = inhibitors of Pseudomonas aeruginosa IMP-1 metallo-beta-lactamase; purified IMP-1, nitrocefin hydrolysis, epi-absorbance fluorescence; inhibition, % at 5.6 µM; 0.45% of 290,000 active;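 active means inhibition above the mean plus 3 SD of all compounds in the same screening run, cut at about 4.5% in these data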
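Material – recombinant IMP-1 enzyme, purified · Amount – IMP-1 0.2 nM before substrate addition · Medium – HEPES buffer pH 7.1 with ZnSO4 and Brij 35 · Timing – 25 °C, 15 min preincubation, 25 min reaction · Measured by – plate fluorescence quenching by hydrolysis product, ex 480/em 530 nm · Read-out – percent enzyme inhibition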
PvdQ acylase = P. aeruginosa PvdQ acylase inhibition; purified PvdQ acylase, fluorescence plate reader; 0.063% of 340,000 active; inhibition, % at 10 µM; AID 488965; in the data active means inhibition above about 30%, passing the limit was not always enough
PHOSPHO1 block = inhibitors of human PHOSPHO1 phosphatase | inhibition, % at 13.3 µM | Q8TCT1 | 1.1% of 290,000 active | recombinant PHOSPHO1, absorbance phosphatase assay; in the data active means inhibition above about 60%
Target sequence (Q8TCT1 whole entry, looked up): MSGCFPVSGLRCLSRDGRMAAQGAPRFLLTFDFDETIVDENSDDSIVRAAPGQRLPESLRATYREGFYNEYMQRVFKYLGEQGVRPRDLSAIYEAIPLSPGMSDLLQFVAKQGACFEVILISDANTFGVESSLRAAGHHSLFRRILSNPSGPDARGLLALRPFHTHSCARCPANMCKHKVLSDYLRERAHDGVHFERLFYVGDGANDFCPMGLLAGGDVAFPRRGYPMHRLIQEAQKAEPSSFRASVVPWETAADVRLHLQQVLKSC
Superoxide pick = yeast aging superoxide inhibition, cherry pick confirmation | shares compounds with CR mimetic SO | S. cerevisiae aging, superoxide DHE fluorescence; stronger effect = lower value | superoxide response (% of plate), % at 10 µM | 1% of 850 active | AID 434994;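 active means superoxide signal below 65% of the plate average of sample wells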;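 further: cells aged with compound for 7 days at 30 degrees C before staining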
DHE counter = DHE fluorescence interference, counter-screen artifact; AID 435000; S. cerevisiae BY4741, flow cytometry; stronger effect = lower value; 850 tested, under 10 active; shares compounds with CR mimetic SO; fluorescence response, % at 10 µM;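 active means fluorescence response below 15%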;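 further: lower means stronger quenching of DHE signal or ROS scavenging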
Numbers stand for hits; . = inactive; / = not tested or not shown.

SMILES	CR mimetic SO	VIM-2 inhibitor	IMP-1 inh	PvdQ acylase	PHOSPHO1 block	Superoxide pick	DHE counter
CCOc1ccc(NC(=O)c2c(O)[nH]c(=O)[nH]c2=O)cc1	/	/	/	.	/	/	/
CC(C)c1oc(=O)cc2c1[C@@H](O)[C@H]1OC(=O)[C@@]3(C)C[C@@H](O)[C@@H](O)[C@@]2(C)C13 (stereo partly specified)	.	.	.	.	.	/	/
CC(C)(C)c1ccc(C(=O)C2CCCN(C3CCC3)C2)cc1 (stereo unspecified)	65	.	.	.	60	.	.
O=C1/C(=C\c2ccccc2)C2OCC=C3CN4CCC56c7ccccc7N1C5C2C3CC46 (stereo unspecified)	.	.	.	.	.	/	/
CC(C)(C)c1ccc(C(=O)C2CCCN(Cc3ccon3)C2)cc1 (stereo unspecified)	.	.	.	.	.	/	/
C=Cc1cc(OC)c2c(c1)c(=O)oc1c2cc(OC)c2c(O)ccc(C3OC(C)C(O)C(C)(O)C3O)c21 (stereo unspecified)	/	/	/	.	/	/	/
Cc1ccc[n+](CC(O)Cn2c3ccccc3c3ccccc32)c1 (stereo unspecified)	52	.	.	.	.	.	.
C[C@]12CCC3C(CC[C@@H]4[C@H]5O[C@H]5CC[C@]34C)C1CC[C@@H]2O (stereo partly specified)	/	/	/	.	/	.	.
C=C[C@@H]1C2=CCOC(=O)C2=CO[C@H]1O[C@@H]1O[C@H](CO)[C@@H](O)[C@H](O)[C@H]1O	.	/	/	.	/	/	/
C[C@]12CCC3C(C[C@@H](O)[C@H]4C[C@@H](O)CC[C@]34C)C1CC[C@@H]2O (stereo partly specified)	.	/	/	.	/	.	.
